# In ChEMBL document CHEMBL1140408 (J Med Chem, 2005):
# Biological target: T1, Transient receptor potential cation channel subfamily V member 1 (Rattus norvegicus, UniProt O35433)
# Experiment: Inhibitory effect on capsaicin (0.5 uM)-induced calcium uptake in rat DRG neurons upon incubation at RT for 10 minutes; NE=Not effective; call rule not given here
# Method in brief: (§1)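 Neonatal Sprague–Dawley rat DRG neurons, dissociated with collagenase/trypsin and cultured 3 days with 200 ng/mL NGF (cytosine arabinoside for the first 2 days), were washed in Ca/Mg-free HBSS with 10 mM HEPES at pH 7.4. They were then given 45Ca2+ (10 µCi/mL), 0.5 µM capsaicin and compound for 10 min at room temperature, SDS-lysed and scintillation-counted.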
# T1 sequence (O35433 whole entry): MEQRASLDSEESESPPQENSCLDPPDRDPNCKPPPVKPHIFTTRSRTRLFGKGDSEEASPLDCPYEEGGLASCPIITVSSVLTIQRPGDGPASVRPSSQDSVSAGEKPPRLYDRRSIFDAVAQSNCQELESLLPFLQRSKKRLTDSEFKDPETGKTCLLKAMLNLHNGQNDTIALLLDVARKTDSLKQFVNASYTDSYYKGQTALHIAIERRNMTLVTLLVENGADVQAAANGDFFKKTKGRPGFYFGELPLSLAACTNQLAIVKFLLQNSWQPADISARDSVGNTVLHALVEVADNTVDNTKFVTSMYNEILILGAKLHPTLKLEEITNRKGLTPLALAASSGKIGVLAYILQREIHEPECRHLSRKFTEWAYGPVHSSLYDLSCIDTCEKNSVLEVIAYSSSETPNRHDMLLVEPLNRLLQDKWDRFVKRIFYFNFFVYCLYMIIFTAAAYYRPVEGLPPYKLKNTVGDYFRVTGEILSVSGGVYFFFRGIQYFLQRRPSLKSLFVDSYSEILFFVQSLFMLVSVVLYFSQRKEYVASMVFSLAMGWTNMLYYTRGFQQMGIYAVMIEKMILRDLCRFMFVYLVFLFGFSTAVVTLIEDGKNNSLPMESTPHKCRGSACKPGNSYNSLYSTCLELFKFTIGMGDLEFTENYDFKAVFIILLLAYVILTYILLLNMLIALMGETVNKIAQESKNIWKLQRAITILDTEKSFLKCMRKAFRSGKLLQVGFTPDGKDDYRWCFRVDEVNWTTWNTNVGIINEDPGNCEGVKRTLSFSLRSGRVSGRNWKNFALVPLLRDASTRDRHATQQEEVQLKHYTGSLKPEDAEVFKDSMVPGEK
row,SMILES,IC50
1,CC(C)(C)c1ccccc1C/N=C(\S)NCc1ccc(NS(C)(=O)=O)c(F)c1,Not Active
2,CC(C)(C)c1ccc(C/N=C(\S)NCc2ccc(N)c(F)c2)cc1,Not Active
3,COC(=O)Nc1ccc(C/N=C(\S)NCc2ccc(C(C)(C)C)cc2)cc1F,Not Active

# Biological target: T1, Transient receptor potential cation channel subfamily V member 1
# Experiment: Inhibitory effect on capsaicin (0.5 uM)-induced calcium uptake in rat DRG neurons upon incubation at RT for 10 minutes; NE = Not effective
# Method in brief: as §1
row,SMILES,IC50
1,CC(C)(C)c1ccc(C/N=C(\S)NCc2ccc(NCC(=O)O)c(F)c2)cc1,Not Active
2,CC(C)(C)c1ccc(C/N=C(\S)NCc2ccc3c(c2)OCO3)cc1,Not Active

# Biological target: T2, Transient receptor potential cation channel subfamily V member 1 (Homo sapiens, UniProt Q8NER1)
# Experiment: Concentration required to inhibit [3H]RTX radioligand binding towards transient receptor potential cation channel (subfamily V, member 1) expressed in chinese hamster ovary cells
# Type: cell-based, CHO
# T2 sequence (Q8NER1 whole entry): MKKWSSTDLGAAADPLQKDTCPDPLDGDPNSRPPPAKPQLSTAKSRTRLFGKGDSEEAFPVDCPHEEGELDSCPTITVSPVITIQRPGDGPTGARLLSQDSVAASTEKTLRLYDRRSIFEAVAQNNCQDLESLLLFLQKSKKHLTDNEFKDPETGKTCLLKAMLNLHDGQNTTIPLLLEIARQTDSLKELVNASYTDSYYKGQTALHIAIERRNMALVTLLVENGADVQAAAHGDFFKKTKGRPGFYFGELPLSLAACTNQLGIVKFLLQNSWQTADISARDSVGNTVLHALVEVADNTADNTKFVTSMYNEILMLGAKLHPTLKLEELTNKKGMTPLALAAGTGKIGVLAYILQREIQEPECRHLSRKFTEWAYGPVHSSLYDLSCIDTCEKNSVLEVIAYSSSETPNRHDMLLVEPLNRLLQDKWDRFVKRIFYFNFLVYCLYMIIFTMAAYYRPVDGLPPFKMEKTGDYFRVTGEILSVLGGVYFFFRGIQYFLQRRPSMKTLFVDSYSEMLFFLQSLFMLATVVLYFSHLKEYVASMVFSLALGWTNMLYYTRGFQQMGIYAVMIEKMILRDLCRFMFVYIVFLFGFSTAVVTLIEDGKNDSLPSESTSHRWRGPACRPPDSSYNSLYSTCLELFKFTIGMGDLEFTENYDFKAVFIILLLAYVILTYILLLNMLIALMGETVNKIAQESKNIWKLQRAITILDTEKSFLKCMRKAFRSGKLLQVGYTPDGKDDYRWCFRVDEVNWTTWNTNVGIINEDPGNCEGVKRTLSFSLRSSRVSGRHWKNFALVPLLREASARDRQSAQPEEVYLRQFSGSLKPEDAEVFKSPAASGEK
row,SMILES,IC50 [nM]
1,CC(C)(C)c1ccc(CNC(=S)NCc2ccc(NS(C)(=O)=O)c(F)c2)cc1,54

# Biological target: T1, Transient receptor potential cation channel subfamily V member 1
# Experiment: Inhibitory effect on capsaicin (0.5 uM)-induced calcium uptake in rat DRG neurons upon incubation at RT for 10 minutes
# Method in brief: as §1
row,SMILES,IC50 [nM]
1,CC(C)(C)c1ccc(CNC(=S)NCc2ccc(NS(C)(=O)=O)c([N+](=O)[O-])c2)cc1,71
2,CC(C)(C)c1ccc(C/N=C(\S)NCc2ccc(NS(C)(=O)=O)c(C#N)c2)cc1,5900
3,CC(C)(C)c1ccc(CCNC(=S)NCc2ccc(NS(C)(=O)=O)c(F)c2)cc1,370
4,CS(=O)(=O)Nc1ccc(CN=C(S)NCc2cccc3ccccc23)cc1F,2600
5,CCOC(=O)CNc1ccc(CNC(=S)NCc2ccc(C(C)(C)C)cc2)cc1F,> 30000
6,CC(C)(C)c1ccc(CNC(=S)NCc2ccc3nc[nH]c3c2)cc1,790
7,CC(C)(C)c1ccc(C/N=C(\S)NCc2ccc(NS(C)(=O)=O)c(Br)c2)cc1,80
8,CC(C)(C)c1cc(CNC(=S)NCc2ccc(NS(C)(=O)=O)c(F)c2)cc(C(C)(C)C)c1,200
9,CS(=O)(=O)Nc1ccc(C/N=C(\S)NCc2ccc(Br)cc2)cc1F,570
10,CC(C)(C)c1ccc(CNC(=S)NCc2ccc(NS(C)(=O)=O)c(I)c2)cc1,41
11,Cc1ccc(C/N=C(\S)NCc2ccc(NS(C)(=O)=O)c(F)c2)cc1,1500
12,CC(C)(C)c1ccc(C/N=C(\S)NCc2ccc(NS(C)(=O)=O)c(C(=O)NO)c2)cc1,> 30000
13,CCOC(=O)N/C(=N\Cc1ccc(NS(C)(=O)=O)c(F)c1)NCc1ccc(C(C)(C)C)cc1,6200
14,CCc1ccc(C/N=C(\S)NCc2ccc(NS(C)(=O)=O)c(F)c2)cc1,1100
15,CS(=O)(=O)Nc1ccc(C/N=C(\S)NCc2ccc(I)cc2)cc1F,630
16,CONC(=O)c1cc(C/N=C(\S)NCc2ccc(C(C)(C)C)cc2)ccc1NS(C)(=O)=O,> 30000
17,CS(=O)(=O)Nc1ccc(C/N=C(\S)NC(c2ccccc2)c2ccccc2)cc1F,2500
18,CS(=O)(=O)Nc1ccc(C/N=C(\S)Nc2c3ccccc3cc3ccccc23)cc1F,1100

row,SMILES,IC50 [nM]
1,CC(C)(C)c1ccc(CNC(=S)NCc2ccc(NC(=O)C(F)(F)F)c(F)c2)cc1,> 30000
2,CC(C)(C)NC(=S)NCc1ccc(NS(C)(=O)=O)c(F)c1,> 30000
3,CC(C)(C)c1ccc(CNC(=S)NCc2ccc3nn[nH]c3c2)cc1,50
4,CCCCc1ccc(CNC(=S)NCc2ccc(NS(C)(=O)=O)c(F)c2)cc1,470
5,CC(C)c1ccc(C/N=C(\S)NCc2ccc(NS(C)(=O)=O)c(F)c2)cc1,520
6,CC(C)(C)c1ccc(N/C(S)=N/Cc2ccc(NS(C)(=O)=O)c(F)c2)cc1,1600
7,COCC(=O)Nc1ccc(CNC(=S)NCc2ccc(C(C)(C)C)cc2)cc1F,10900
8,Cc1ccccc1C/N=C(\S)NCc1ccc(NS(C)(=O)=O)c(F)c1,670
9,Cc1cccc(CNC(=S)NCc2ccc(NS(C)(=O)=O)c(F)c2)c1,1300
10,CC(C)(C)c1ccc(CNC(=S)NCc2ccc3[nH]ccc3c2)cc1,1800
11,CC(C)(C)c1ccc(C/N=C(\NC#N)NCc2ccc(NS(C)(=O)=O)c(F)c2)cc1,730
12,CCOC(=O)Nc1ccc(C/N=C(\S)NCc2ccc(C(C)(C)C)cc2)cc1F,> 30000
13,CC(C)OC(=O)c1cc(C/N=C(\S)NCc2ccc(C(C)(C)C)cc2)ccc1NS(C)(=O)=O,> 30000
14,CS(=O)(=O)Nc1ccc(CNC(=S)NCc2ccc(-c3ccccc3)cc2)cc1F,> 30000
15,COC(=O)CNc1ccc(CNC(=S)NCc2ccc(C(C)(C)C)cc2)cc1F,3600
16,CCCc1ccc(CNC(=S)NCc2ccc(NS(C)(=O)=O)c(F)c2)cc1,460
17,CC(C)(C)c1ccc(CCC/N=C(\S)NCc2ccc(NS(C)(=O)=O)c(F)c2)cc1,2000
18,CC(C)(C)c1ccc(C(C)(C)/N=C(\S)NCc2ccc(NS(C)(=O)=O)c(F)c2)cc1,> 30000

# Biological target: T2, Transient receptor potential cation channel subfamily V member 1
# Experiment: Concentration required to antagonized capsaicin-induced calcium uptake at the transient receptor potential cation channel (subfamily V member 1) expressed in chinese hamster ovary cells
# Type: cell-based, CHO
row,SMILES,EC50 [nM]
1,CC(C)(C)c1ccc(CNC(=S)NCc2ccc(NS(C)(=O)=O)c(F)c2)cc1,8
